Active and inactive are the calls of the source. The rule behind the calls is not given here.
test system: NCI/ADR-RES; assay: Growth inhibition of human NCI/ADR-RES cells incubated for 48 hrs by sulforhodamine B assay; assay type: functional; conditions: not given
Method in brief: (§1)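 NCI full panel screen: five 10-fold dilutions (10^-4–10^-8 M). GI50 is the molar concentration giving 50% inhibition of net cell growth.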

Q: Which GI50 does the source give for COCCn1cc(-c2csc(-c3c[nH]c4ccccc34)n2)c2cccnc21 here?
A: 1.76 µM

test system: HT-29; assay: Growth inhibition of human HT-29 cells incubated for 48 hrs by sulforhodamine B assay; assay type: functional; conditions: HT-29, 48 h; method in brief: as §1

Q: How did the GI50 turn out when COCCn1cc(-c2csc(-c3c[nH]c4ccccc34)n2)c2cccnc21 was run?
A: 3.19 µM

test system: MCF7; assay: Growth inhibition of human MCF7 cells incubated for 48 hrs by sulforhodamine B assay; assay type: functional; conditions: MCF7, 48 h; method in brief: as §1

Q: Which GI50 does the source give for COCCn1cc(-c2csc(-c3c[nH]c4ccccc34)n2)c2cccnc21 here?
A: 1.74 µM

test system: SNB-19; assay: Growth inhibition of human SNB19 cells incubated for 48 hrs by sulforhodamine B assay; assay type: functional; conditions: SNB-19, 48 h
Method in brief: (§2)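 NCI full-panel human tumour cell screen. Cells were exposed to five 10-fold dilutions from 10^-4 to 10^-8 M. GI50 is the molar concentration giving 50% inhibition of net cell growth, and a mean graph midpoint was calculated across the panel.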

Q: With COCCn1cc(-c2csc(-c3c[nH]c4ccccc34)n2)c2cccnc21 as the compound, how does the GI50 read?
A: 16.2 µM

test system: HOP-62; assay: Growth inhibition of human HOP62 cells incubated for 48 hrs by sulforhodamine B assay; assay type: functional; conditions: HOP-62, 48 h; method in brief: as §1

Q: With COCCn1cc(-c2csc(-c3c[nH]c4ccccc34)n2)c2cccnc21 as the compound, how does the GI50 read?
A: 2.82 µM

test system: IGROV-1; assay: Growth inhibition of human IGROV1 cells incubated for 48 hrs by sulforhodamine B assay; assay type: functional; conditions: IGROV-1, 48 h; method in brief: as §1

Q: With COCCn1cc(-c2csc(-c3c[nH]c4ccccc34)n2)c2cccnc21 as the compound, how does the GI50 read?
A: 2.53 µM

test system: HCT-15; assay: Growth inhibition of human HCT15 cells incubated for 48 hrs by sulforhodamine B assay; assay type: functional; conditions: HCT-15, 48 h; method in brief: as §1

Q: How did the GI50 turn out when COCCn1cc(-c2csc(-c3c[nH]c4ccccc34)n2)c2cccnc21 was run?
A: 2.34 µM

test system: HCT-116; assay: Growth inhibition of human HCT116 cells incubated for 48 hrs by sulforhodamine B assay; assay type: functional; conditions: HCT-116, 48 h; method in brief: as §1

Q: How did the GI50 turn out when COCCn1cc(-c2csc(-c3c[nH]c4ccccc34)n2)c2cccnc21 was run?
A: 3.63 µM

test system: MDA-MB-468; assay: Growth inhibition of human MDA-MB-468 cells incubated for 48 hrs by sulforhodamine B assay; assay type: functional; conditions: MDA-MB-468, 48 h; method in brief: as §1

Q: How did the GI50 turn out when COCCn1cc(-c2csc(-c3c[nH]c4ccccc34)n2)c2cccnc21 was run?
A: 0.97 µM

test system: SK-OV-3; assay: Growth inhibition of human SKOV3 cells incubated for 48 hrs by sulforhodamine B assay; assay type: functional; conditions: SK-OV-3, 48 h; method in brief: as §2

Q: COCCn1cc(-c2csc(-c3c[nH]c4ccccc34)n2)c2cccnc21 was tested. Which GI50 did it give?
A: 14.8 µM

test system: MCF7; assay: Cell cycle arrest in human MCF7 cells assessed as reduction in accumulation at G0/G1 phase at GI50 concentration after 48 hrs by propidium iodide-staining based flow cytometry; assay type: functional; conditions: not given
Method in brief: (§3)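 Cells were trypsinized, washed in cold PBS, and 1 x 10^6 cells stained with 20 µg/ml PI plus 200 µg/ml RNase for 30 min at room temperature in the dark. At least 1x 10^4 cells were analysed by flow cytometry. Mean±SD of three experiments in triplicate.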

Q: COCCn1cc(-c2csc(-c3c[nH]c4ccccc34)n2)c2cccnc21 was tested. Which Activity did it give?
A: Active

test system: SF-268; assay: Growth inhibition of human SF268 cells incubated for 48 hrs by sulforhodamine B assay; assay type: functional; conditions: SF-268, 48 h; method in brief: as §1

Q: With COCCn1cc(-c2csc(-c3c[nH]c4ccccc34)n2)c2cccnc21 as the compound, how does the GI50 read?
A: 6.98 µM

test system: NCI-H23; assay: Growth inhibition of human NCI-H23 cells incubated for 48 hrs by sulforhodamine B assay; assay type: functional; conditions: NCI-H23, 48 h; method in brief: as §1

Q: For COCCn1cc(-c2csc(-c3c[nH]c4ccccc34)n2)c2cccnc21, which GI50 is on record?
A: 4.58 µM

test system: Hs-578T; assay: Growth inhibition of human Hs 578T cells incubated for 48 hrs by sulforhodamine B assay; assay type: functional; conditions: not given; method in brief: as §1

Q: Which GI50 does the source give for COCCn1cc(-c2csc(-c3c[nH]c4ccccc34)n2)c2cccnc21 here?
A: 9.14 µM

test system: A498; assay: Growth inhibition of human A498 cells incubated for 48 hrs by sulforhodamine B assay; assay type: functional; conditions: A498, 48 h; method in brief: as §1

Q: Which GI50 does the source give for COCCn1cc(-c2csc(-c3c[nH]c4ccccc34)n2)c2cccnc21 here?
A: 3.03 µM

test system: Malme-3M; assay: Growth inhibition of human MALME-3M cells incubated for 48 hrs by sulforhodamine B assay; assay type: functional; conditions: not given; method in brief: as §1

Q: For COCCn1cc(-c2csc(-c3c[nH]c4ccccc34)n2)c2cccnc21, which GI50 is on record?
A: 3.58 µM

test system: SR; assay: Growth inhibition of human SR cells incubated for 48 hrs by sulforhodamine B assay; assay type: functional; conditions: not given; method in brief: as §2

Q: Which GI50 does the source give for COCCn1cc(-c2csc(-c3c[nH]c4ccccc34)n2)c2cccnc21 here?
A: 3.02 µM

test system: OVCAR-5; assay: Growth inhibition of human OVCAR5 cells incubated for 48 hrs by sulforhodamine B assay; assay type: functional; conditions: OVCAR-5, 48 h; method in brief: as §1

Q: COCCn1cc(-c2csc(-c3c[nH]c4ccccc34)n2)c2cccnc21 was tested. Which GI50 did it give?
A: 28.2 µM

test system: MCF7; assay: Cell cycle arrest in human MCF7 cells assessed as reduction in accumulation at S phase at GI50 concentration after 48 hrs by propidium iodide-staining based flow cytometry; assay type: functional; conditions: not given; method in brief: as §3

Q: How did the Activity turn out when COCCn1cc(-c2csc(-c3c[nH]c4ccccc34)n2)c2cccnc21 was run?
A: Active

test system: U-251; assay: Growth inhibition of human U251 cells incubated for 48 hrs by sulforhodamine B assay; assay type: functional; conditions: U-251, 48 h; method in brief: as §2

Q: COCCn1cc(-c2csc(-c3c[nH]c4ccccc34)n2)c2cccnc21 was tested. Which GI50 did it give?
A: 6.12 µM

test system: LOX IMVI; assay: Growth inhibition of human LOXIMVI cells incubated for 48 hrs by sulforhodamine B assay; assay type: functional; conditions: not given; method in brief: as §1

Q: Which GI50 does the source give for COCCn1cc(-c2csc(-c3c[nH]c4ccccc34)n2)c2cccnc21 here?
A: 3.96 µM

test system: K562; assay: Growth inhibition of human K562 cells incubated for 48 hrs by sulforhodamine B assay; assay type: functional; conditions: K562, 48 h; method in brief: as §1

Q: Which GI50 does the source give for COCCn1cc(-c2csc(-c3c[nH]c4ccccc34)n2)c2cccnc21 here?
A: 2.8 µM

test system: NCI-H522; assay: Growth inhibition of human NCI-H522 cells incubated for 48 hrs by sulforhodamine B assay; assay type: functional; conditions: NCI-H522, 48 h; method in brief: as §1

Q: How did the GI50 turn out when COCCn1cc(-c2csc(-c3c[nH]c4ccccc34)n2)c2cccnc21 was run?
A: 2.07 µM

test system: PC-3; assay: Growth inhibition of human PC3 cells incubated for 48 hrs by sulforhodamine B assay; assay type: functional; conditions: PC-3, 48 h; method in brief: as §1

Q: How did the GI50 turn out when COCCn1cc(-c2csc(-c3c[nH]c4ccccc34)n2)c2cccnc21 was run?
A: 6.81 µM

test system: OVCAR-8; assay: Growth inhibition of human OVCAR8 cells incubated for 48 hrs by sulforhodamine B assay; assay type: functional; conditions: OVCAR-8, 48 h; method in brief: as §1

Q: Which GI50 does the source give for COCCn1cc(-c2csc(-c3c[nH]c4ccccc34)n2)c2cccnc21 here?
A: 8 µM

test system: 786-0; assay: Growth inhibition of human 786-0 cells incubated for 48 hrs by sulforhodamine B assay; assay type: functional; conditions: 786-0, 48 h; method in brief: as §1

Q: How did the GI50 turn out when COCCn1cc(-c2csc(-c3c[nH]c4ccccc34)n2)c2cccnc21 was run?
A: 6.25 µM

test system: A549; assay: Growth inhibition of human A549/ATCC cells incubated for 48 hrs by sulforhodamine B assay; assay type: functional; conditions: A549, 48 h; method in brief: as §1

Q: For COCCn1cc(-c2csc(-c3c[nH]c4ccccc34)n2)c2cccnc21, which GI50 is on record?
A: 7.1 µM

test system: Panel NCI-60 (60 carcinoma cell lines); assay: Growth inhibition of human NCI60 cells at 10^-5 M incubated for 48 hrs by sulforhodamine B assay; assay type: functional, cell-based; conditions: not given

Q: For COCCn1cc(-c2csc(-c3c[nH]c4ccccc34)n2)c2cccnc21, which “growth inhibition (GI)” value is on record?
A: Active

test system: BT-549; assay: Growth inhibition of human BT549 cells incubated for 48 hrs by sulforhodamine B assay; assay type: functional; conditions: BT-549, 48 h; method in brief: as §1

Q: Which GI50 does the source give for COCCn1cc(-c2csc(-c3c[nH]c4ccccc34)n2)c2cccnc21 here?
A: 4.45 µM

test system: MCF7; assay: Induction of apoptosis in human MCF7 cells assessed as viable cells at 2 x 10^-6 M after 72 hrs by Annexin V/propidium iodide double staining-based flow cytometry (reference value: 98.9%); assay type: functional; conditions: MCF7, 72 h, read-out: Activity
Method in brief: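 MCF-7 cells were grown in RPMI with 10% FBS, 2 mM L-glutamine and antibiotics at 37 °C in 5% CO2. They were seeded at 2.0 x 10^5 cells/cm2 in triplicate, left to adhere overnight, then treated for 72 h; DMSO 0.1% served as vehicle. Trypsinised cells at 2.0 x 10^5/mL were stained with annexin V-FITC and PI for 15 min at room temperature in the dark. At least 1.0 x 10^4 cells were gated into viable, early apoptotic, late apoptotic and necrotic quadrants.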

Q: Which viability at 2 µM does the source give for COCCn1cc(-c2csc(-c3c[nH]c4ccccc34)n2)c2cccnc21 here?
A: 53.4%

test system: SN12C; assay: Growth inhibition of human SN12C cells incubated for 48 hrs by sulforhodamine B assay; assay type: functional; conditions: not given; method in brief: as §2

Q: COCCn1cc(-c2csc(-c3c[nH]c4ccccc34)n2)c2cccnc21 was tested. Which GI50 did it give?
A: > 100 µM

test system: COLO 205; assay: Growth inhibition of human COLO205 cells incubated for 48 hrs by sulforhodamine B assay; assay type: functional; conditions: COLO 205, 48 h; method in brief: as §1

Q: For COCCn1cc(-c2csc(-c3c[nH]c4ccccc34)n2)c2cccnc21, which GI50 is on record?
A: 2.66 µM

test system: HOP-92; assay: Growth inhibition of human HOP92 cells incubated for 48 hrs by sulforhodamine B assay; assay type: functional; conditions: HOP-92, 48 h; method in brief: as §1

Q: With COCCn1cc(-c2csc(-c3c[nH]c4ccccc34)n2)c2cccnc21 as the compound, how does the GI50 read?
A: 14.9 µM

test system: ACHN; assay: Growth inhibition of human ACHN cells incubated for 48 hrs by sulforhodamine B assay; assay type: functional; conditions: not given; method in brief: as §1

Q: Which GI50 does the source give for COCCn1cc(-c2csc(-c3c[nH]c4ccccc34)n2)c2cccnc21 here?
A: 5.6 µM

test system: UACC-257; assay: Growth inhibition of human UACC257 cells incubated for 48 hrs by sulforhodamine B assay; assay type: functional; conditions: UACC-257, 48 h; method in brief: as §2

Q: How did the GI50 turn out when COCCn1cc(-c2csc(-c3c[nH]c4ccccc34)n2)c2cccnc21 was run?
A: > 100 µM

test system: SF-295; assay: Growth inhibition of human SF295 cells incubated for 48 hrs by sulforhodamine B assay; assay type: functional; conditions: SF-295, 48 h; method in brief: as §1

Q: For COCCn1cc(-c2csc(-c3c[nH]c4ccccc34)n2)c2cccnc21, which GI50 is on record?
A: 3.35 µM

test system: UACC-62; assay: Growth inhibition of human UACC62 cells incubated for 48 hrs by sulforhodamine B assay; assay type: functional; conditions: UACC-62, 48 h; method in brief: as §2

Q: COCCn1cc(-c2csc(-c3c[nH]c4ccccc34)n2)c2cccnc21 was tested. Which GI50 did it give?
A: 4.58 µM

test system: KM12; assay: Growth inhibition of human KM12 cells incubated for 48 hrs by sulforhodamine B assay; assay type: functional; conditions: KM12, 48 h; method in brief: as §1

Q: With COCCn1cc(-c2csc(-c3c[nH]c4ccccc34)n2)c2cccnc21 as the compound, how does the GI50 read?
A: 0.76 µM

test system: HCC 2998; assay: Growth inhibition of human HCC2998 cells incubated for 48 hrs by sulforhodamine B assay; assay type: functional; conditions: HCC 2998, 48 h; method in brief: as §1

Q: For COCCn1cc(-c2csc(-c3c[nH]c4ccccc34)n2)c2cccnc21, which GI50 is on record?
A: 4.08 µM

— ChEMBL document CHEMBL4190252, “Synthesis, antitumor activity and CDK1 inhibiton of new thiazole nortopsentin analogues” (Eur J Med Chem, 2017)
